Results: ChEMBL document CHEMBL5230083, “Novel 2, 5-diketopiperazine derivatives as potent selective histone deacetylase 6 inhibitors: Rational design, synthesis and antiproliferative activity” (Eur J Med Chem, 2020)

Assays:
[1] = tested on: MCF7; experiment: Antiproliferative activity against human MCF7 cells assessed as cell growth at 10 uM incubated for 48 hrs by SRB assay relative to control; type: functional; details: read-out: Activity
Outline: (§1)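 Single-concentration screen at 10 μM run by NCI on its NCI-60 human tumour panel (blood, lung, colon, CNS, melanoma, ovary, kidney, prostate, breast), following the NCI-60 published methodology. Read-out is growth percent relative to untreated cells.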

[2] = tested on: Malme-3M; experiment: Antiproliferative activity against human Malme-3M cells assessed as cell growth at 10 uM incubated for 48 hrs by SRB assay relative to control; type: functional; details: read-out: Activity; outline: as §1
[3] = tested on: SF-268; experiment: Antiproliferative activity against human SF-268 cells assessed as cell growth at 10 uM incubated for 48 hrs by SRB assay relative to control; type: functional; details: read-out: Activity; outline: as §1
[4] = tested on: HOP-92; experiment: Antiproliferative activity against human HOP-92 cells assessed as cell growth at 10 uM incubated for 48 hrs by SRB assay relative to control; type: functional; details: read-out: Activity; outline: as §1
[5] = tested on: SK-OV-3; experiment: Antiproliferative activity against human SK-OV-3 cells assessed as cell growth at 10 uM incubated for 48 hrs by SRB assay relative to control; type: functional; details: read-out: Activity
Outline: (§2)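 NCI-60 single-dose screen: compounds tested at 10 μM, and growth percent of each cell line calculated. The full method follows the NCI DTP protocol.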

[6] = tested on: SF-539; experiment: Antiproliferative activity against human SF-539 cells assessed as cell growth at 10 uM incubated for 48 hrs by SRB assay relative to control; type: functional; details: read-out: Activity; outline: as §1
[7] = tested on: HCT-116; experiment: Antiproliferative activity against human HCT-116 cells assessed as cell growth at 10 uM incubated for 48 hrs by SRB assay relative to control; type: functional; details: read-out: Activity; outline: as §1
[8] = tested on: SNB-19; experiment: Antiproliferative activity against human SNB-19 cells assessed as cell growth at 10 uM incubated for 48 hrs by SRB assay relative to control; type: functional; details: read-out: Activity; outline: as §2
[9] = tested on: SK-MEL-28; experiment: Antiproliferative activity against human SK-MEL-28 cells assessed as cell growth at 10 uM incubated for 48 hrs by SRB assay relative to control; type: functional; details: read-out: Activity; outline: as §1
[10] = tested on: K562; experiment: Antiproliferative activity against human K562 cells assessed as cell growth at 10 uM incubated for 48 hrs by SRB assay relative to control; type: functional; details: read-out: Activity; outline: as §1
[11] = tested on: MDA-MB-435; experiment: Antiproliferative activity against human MDA-MB-435 cells assessed as cell growth at 10 uM incubated for 48 hrs by SRB assay relative to control; type: functional; details: read-out: Activity; outline: as §1
[12] = tested on: U-251; experiment: Antiproliferative activity against human U-251 cells assessed as cell growth at 10 uM incubated for 48 hrs by SRB assay relative to control; type: functional; details: read-out: Activity; outline: as §2
[13] = tested on: HOP-62; experiment: Antiproliferative activity against human HOP-62 cells assessed as cell growth at 10 uM incubated for 48 hrs by SRB assay relative to control; type: functional; details: read-out: Activity; outline: as §1
[14] = tested on: HT-29; experiment: Antiproliferative activity against human HT-29 cells assessed as cell growth at 10 uM incubated for 48 hrs by SRB assay relative to control; type: functional; details: read-out: Activity; outline: as §1
[15] = tested on: SK-MEL-5; experiment: Antiproliferative activity against human SK-MEL-5 cells assessed as cell growth at 10 uM incubated for 48 hrs by SRB assay relative to control; type: functional; details: read-out: Activity; outline: as §2
[16] = tested on: U-266; experiment: cells; type: functional, cell-based; details: Homo sapiens, U-266, 72 h
[17] = tested on: OVCAR-5; experiment: Antiproliferative activity against human OVCAR-5 cells assessed as cell growth at 10 uM incubated for 48 hrs by SRB assay relative to control; type: functional; details: read-out: Activity; outline: as §1
[18] = tested on: SR; experiment: Antiproliferative activity against human SR cells assessed as cell growth at 10 uM incubated for 48 hrs by SRB assay relative to control; type: functional; details: read-out: Activity; outline: as §2
[19] = tested on: MOLT-4; experiment: Antiproliferative activity against human MOLT-4 cells assessed as cell growth at 10 uM incubated for 48 hrs by SRB assay relative to control; type: functional; details: read-out: Activity; outline: as §1
[20] = tested on: RXF 393; experiment: Antiproliferative activity against human RXF 393 cells assessed as cell growth at 10 uM incubated for 48 hrs by SRB assay relative to control; type: functional; details: read-out: Activity; outline: as §1
[21] = tested on: SK-MEL-2; experiment: Antiproliferative activity against human SK-MEL-2 cells assessed as cell growth at 10 uM incubated for 48 hrs by SRB assay relative to control; type: functional; details: read-out: Activity; outline: as §1
[22] = tested on: NCI-H522; experiment: Antiproliferative activity against human NCI-H522 cells assessed as cell growth at 10 uM incubated for 48 hrs by SRB assay relative to control; type: functional; details: read-out: Activity; outline: as §1
[23] = tested on: CCRF-CEM; experiment: Antiproliferative activity against human CCRF-CEM cells assessed as cell growth at 10 uM incubated for 48 hrs by SRB assay relative to control; type: functional; details: read-out: Activity; outline: as §1
[24] = tested on: BT-549; experiment: Antiproliferative activity against human BT-549 cells assessed as cell growth at 10 uM incubated for 48 hrs by SRB assay relative to control; type: functional; details: read-out: Activity; outline: as §1
[25] = tested on: HCT-15; experiment: Antiproliferative activity against human HCT-15 cells assessed as cell growth at 10 uM incubated for 48 hrs by SRB assay relative to control; type: functional; details: read-out: Activity; outline: as §1
[26] = tested on: NCI-H460; experiment: Antiproliferative activity against human NCI-H460 cells assessed as cell growth at 10 uM incubated for 48 hrs by SRB assay relative to control; type: functional; details: read-out: Activity; outline: as §1
[27] = tested on: Hs-578T; experiment: Antiproliferative activity against human Hs-578T cells assessed as cell growth at 10 uM incubated for 48 hrs by SRB assay relative to control; type: functional; details: read-out: Activity; outline: as §1
[28] = tested on: OVCAR-8; experiment: Antiproliferative activity against human OVCAR-8 cells assessed as cell growth at 10 uM incubated for 48 hrs by SRB assay relative to control; type: functional; details: read-out: Activity; outline: as §1
[29] = tested on: NCI-H23; experiment: Antiproliferative activity against human NCI-H23 cells assessed as cell growth at 10 uM incubated for 48 hrs by SRB assay relative to control; type: functional; details: read-out: Activity; outline: as §1

| IC50 [16] [µM] | Compound | growth at 10 µM [1] [%] | growth at 10 µM [2] [%] | growth at 10 µM [3] [%] | growth at 10 µM [4] [%] | growth at 10 µM [5] [%] | growth at 10 µM [6] [%] | growth at 10 µM [7] [%] | growth at 10 µM [8] [%] | growth at 10 µM [9] [%] | growth at 10 µM [10] [%] | growth at 10 µM [11] [%] | growth at 10 µM [12] [%] | growth at 10 µM [13] [%] | growth at 10 µM [14] [%] | growth at 10 µM [15] [%] | growth at 10 µM [17] [%] | growth at 10 µM [18] [%] | growth at 10 µM [19] [%] | growth at 10 µM [20] [%] | other results |
| --- | --- | --- | --- | --- | --- | --- | --- | --- | --- | --- | --- | --- | --- | --- | --- | --- | --- | --- | --- | --- | --- |
| 25.9 | O=C(NO)c1ccc(CN2CC(=O)N(Cc3ccccc3)[C@H](Cc3ccccc3)C2=O)cc1 | 82.9 | 77.1 | 96.5 | 102 | 90.4 | 87.3 | 84.1 | 85.4 | 95.4 | 76.4 | 91.3 | 81.3 | 87.8 | 87.9 | 96.7 | 97.8 | 63.5 | 76.7 | 86 | growth at 10 µM [21]: 99.4%; growth at 10 µM [22]: 69.8%; growth at 10 µM [23]: 72%; growth at 10 µM [24]: 103%; growth at 10 µM [25]: 74.3%; growth at 10 µM [26]: 81.6%; growth at 10 µM [27]: 82%; growth at 10 µM [28]: 75%; growth at 10 µM [29]: 86.7% |
| 43.2 | O=C1CN(Cc2ccc(C(=O)NO)cc2)C(=O)[C@@H](Cc2c[nH]c3ccccc23)N1 | 96.7 | 94.6 | 99.3 | 104 | 96.5 | 107 | 54.9 | 96.8 | 110 | 100 | 102 | 96.7 | 102 | 104 | 108 | 107 | 115 | 86.8 | 105 | growth at 10 µM [21]: 113%; growth at 10 µM [22]: 96.7%; growth at 10 µM [23]: 103%; growth at 10 µM [24]: 98.2%; growth at 10 µM [25]: 103%; growth at 10 µM [26]: 104%; growth at 10 µM [27]: 104%; growth at 10 µM [28]: 94.8%; growth at 10 µM [29]: 101% |
